Here are results for five compounds from ChEMBL document CHEMBL3085648, “Enhancement of kinase selectivity in a potent class of arylamide FMS inhibitors” (Bioorg Med Chem Lett, 2013).

The subject of series [1] is Mus musculus. Put plainly: Inhibition of CSF-1-induced c-fos gene expression in mouse spleen at 20 mg/kg, po after 6 hrs. Format: functional. The gist of the method:
(§1)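 In the mouse pharmacodynamic model, compound was given orally. Spleen c-fos mRNA induced by an iv injection of CSF-1 was measured 6 or 8 h after dosing.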

Series [2] is described as follows: (§2) Metabolic stability in human liver microsomes assessed as compound remaining after 10 mins. It counts as ADME. Particulars: liver microsomes, read-out: Stability. The gist of the method: (§3)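 Compound was incubated with human, mouse or rat liver microsomal preparations. Stability is the percent of compound remaining after 10 min.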
(Microsomes from liver hold many membrane-bound enzymes, among them those of drug oxidation.)

Series [3] can be described thus: Metabolic stability in rat liver microsomes assessed as compound remaining after 10 mins. Format: ADME. Particulars: read-out: Stability. The gist of the method:
as §3

Series [4] addresses Mast/stem cell growth factor receptor Kit (Homo sapiens, UniProt P10721). The experiment in a line: Inhibition of KIT (unknown origin).
In series [5] the test system is Rattus norvegicus. Put plainly: Antiinflammatory activity in chronic phase of Lewis rat arthritis model assessed as inhibition of SCW-induced ankle swelling at 10 to 40 mg/kg, po bid administered for 14 days. It counts as functional, organism-based. The gist of the method: (§4)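 Female Lewis rats (80–100 g) received streptococcal cell wall material ip on day 0. On day 5, rats with a distinct acute-phase joint swelling response were randomized (n = 7/group). Vehicle, 10 or 40 mg/kg was given orally bid from day 10 (start of chronic phase) for 14 days. Ankle and paw swelling were followed.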

Series [6] has as its system Mus musculus. Put plainly: Inhibition of CSF-1-induced c-fos gene expression in mouse spleen at 40 mg/kg, po after 6 hrs. It counts as functional. The gist of the method: as §1
For series [7], the system named is Rattus norvegicus. Put plainly: Antiinflammatory activity in chronic phase of po dosed Lewis rat arthritis model assessed as inhibition of SCW-induced ankle swelling administered as bid for 14 days. It counts as functional, organism-based. The gist of the method:
as §4

Series [8] relates to Rattus norvegicus. The experiment in a line: Toxicity in Sprague-Dawley rat at 40 mg/kg, po bid after 4.5 days. It counts as organism-based. On the set-up: dose 40 mg/kg, route oral. To be noted: in vivo, 108 h. The gist of the method:
(§5)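 Female Sprague–Dawley rats (150–200 g) were dosed orally bid for 4 days with vehicle (n = 4) or 10–40 mg/kg (n = 3), as a solution at 6 ml/kg in 20% HPβCD. A final dose was given on day 5 and rats were sacrificed 2 h later. Plasma drug level, body weight versus vehicle controls and blood reticulocytes were assessed.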

Series [9] in a line: Plasma concentration in Sprague-Dawley rat at 40 mg/kg, po bid administered for 5 days measured 2 hrs post last dose. Format: ADME, organism-based. The arrangement: dose 40 mg/kg, route oral. The gist of the method:
as §5

The subject of series [10] is Rattus norvegicus. The experiment in a line: Toxicity in Sprague-Dawley rat assessed as body weight loss at 40 mg/kg, po bid after 4.5 days relative to vehicle-treated control. Particulars: in vivo, 108 h. Format: organism-based. On the set-up: dose 40 mg/kg, route oral. The gist of the method: as §5
The subject of series [11] is Rattus norvegicus. Put plainly: Toxicity in Sprague-Dawley rat assessed as blood reticulocyte level at 40 mg/kg, po bid after 4.5 days. Format: organism-based. The arrangement: dose 40 mg/kg, route oral. Particulars: in vivo, 108 h. The gist of the method:
as §5

A short description of series [12]: Metabolic stability in mouse liver microsomes assessed as compound remaining after 10 mins. Format: ADME, Microsome. Particulars: liver microsomes, read-out: Stability. The gist of the method:
as §3

Series [13] in a line: Plasma concentration in Sprague-Dawley rat at 10 mg/kg, po bid administered for 5 days measured 2 hrs post last dose. It counts as ADME, organism-based. The arrangement: dose 10 mg/kg, route oral. The gist of the method: as §5
A short description of series [14]: AUC in Sprague-Dawley rat at 5 mg/kg, po. The arrangement: dose 5 mg/kg, route oral. Format: ADME, organism-based. Particulars: plasma.
Series [15] is described as follows: Terminal half life in Sprague-Dawley rat at 5 mg/kg, po. On the set-up: dose 5 mg/kg, route oral. Particulars: in vivo, read-out: beta t1/2 (converted). It counts as ADME, organism-based.
Series [16] in a line: Cmax in Sprague-Dawley rat at 5 mg/kg, po. Format: ADME, organism-based. The arrangement: dose 5 mg/kg, route oral. Particulars: in vivo.
A short description of series [17]: Systemic clearance in Sprague-Dawley rat at 1 mg/kg, iv. Format: ADME, organism-based. The arrangement: dose 1 mg/kg, route intravenous. To be noted: in vivo.
Series [18] is described as follows: Oral bioavailability in Sprague-Dawley rat at 5 mg/kg. Format: ADME, organism-based. Particulars: in vivo.
Series [19] is described as follows: Volume of distribution in Sprague-Dawley rat at 1 mg/kg, iv. Format: ADME, organism-based. The arrangement: dose 1 mg/kg, route intravenous. To be noted: in vivo.
Series [20] in a line: Tmax in Sprague-Dawley rat at 5 mg/kg, po. Format: ADME, organism-based. The arrangement: dose 5 mg/kg, route oral. To be noted: in vivo.
In series [21] the test system is Liver microsome. The description is as §2. Format: ADME. Particulars: microsomes, 10 min. The gist of the method: as §3

Each structure is given as a SMILES string. Active and inactive are the calls of the source. The rule behind the calls is not given here.

Chain of Mast/stem cell growth factor receptor Kit (P10721 whole entry): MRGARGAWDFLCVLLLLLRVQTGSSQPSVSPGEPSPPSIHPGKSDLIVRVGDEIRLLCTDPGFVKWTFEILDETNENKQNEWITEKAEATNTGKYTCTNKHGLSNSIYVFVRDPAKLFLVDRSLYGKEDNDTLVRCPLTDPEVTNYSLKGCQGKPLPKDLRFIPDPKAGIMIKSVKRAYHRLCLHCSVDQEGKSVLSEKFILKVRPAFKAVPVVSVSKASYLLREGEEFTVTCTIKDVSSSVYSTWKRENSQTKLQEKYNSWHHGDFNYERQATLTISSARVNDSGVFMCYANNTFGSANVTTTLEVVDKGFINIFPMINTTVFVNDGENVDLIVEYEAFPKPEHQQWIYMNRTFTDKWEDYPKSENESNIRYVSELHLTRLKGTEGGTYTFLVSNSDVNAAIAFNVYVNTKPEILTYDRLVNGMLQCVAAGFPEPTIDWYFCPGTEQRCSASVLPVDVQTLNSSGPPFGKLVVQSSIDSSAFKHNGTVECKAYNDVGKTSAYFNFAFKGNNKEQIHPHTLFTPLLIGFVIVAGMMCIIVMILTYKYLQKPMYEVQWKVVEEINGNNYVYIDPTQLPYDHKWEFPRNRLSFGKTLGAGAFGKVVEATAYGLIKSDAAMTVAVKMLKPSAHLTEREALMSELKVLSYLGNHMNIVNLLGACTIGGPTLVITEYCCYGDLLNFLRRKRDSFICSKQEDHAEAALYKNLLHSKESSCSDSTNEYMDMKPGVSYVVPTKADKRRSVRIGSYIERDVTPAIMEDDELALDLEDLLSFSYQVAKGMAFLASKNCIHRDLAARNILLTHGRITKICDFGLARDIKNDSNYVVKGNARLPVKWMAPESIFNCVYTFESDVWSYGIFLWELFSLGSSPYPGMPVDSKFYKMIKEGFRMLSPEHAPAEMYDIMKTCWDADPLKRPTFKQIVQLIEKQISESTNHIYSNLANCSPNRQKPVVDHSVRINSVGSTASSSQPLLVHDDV

The term inhibition in vivo denotes the relative decrease from the control value, in per cent. A higher inhibition in vivo goes with a strong effect. Broadly, the IC50 is the point on the concentration scale where inhibition reaches its midpoint. Take `COCCNCC(C)(C)c1ccc(NC(=O)c2nc(C#N)c[nH]2)c(C2=CCC(C)(C)CC2)c1`: 20 mg/kg produced 0% inhibition in vivo in series [1]. Further, the values for the remaining at 10 min in [2] and in series [3] were 35% and 39%, respectively. Moreover, the IC50 in series [4] is 110 nM.

As for `CC1(C)CC=C(c2cc(C(C)(C)N3CCN(CCO)CC3)ccc2NC(=O)c2ncc(C#N)[nH]2)CC1`, in series [5], the result was Active. The same compound had an inhibition in vivo at 40 mg/kg in series [6] of 78%. For the same compound, in series [7], the Activity entry is “Dose-dependent effect”.

In the case of `CC1(C)CC=C(c2cc(C(C)(C)N3CCN(CCO)CC3)ccc2NC(=O)c2nc(C#N)c[nH]2)CC1`, the Activity result in series [8], in series [10] and in series [11] was “Non-toxic” each time. Also, the results for the concentration at 2 h in series [9] and in series [13] were 5160 nM and 680 nM, respectively. The remaining at 10 min in series [2] worked out at 110%; in series [3], 63%; in series [12] it was 98%.

As a reminder, the AUC is concentration integrated over time. Higher therefore signals high exposure. In general, Cmax refers to the maximum level reached in the sampled fluid or tissue. The clearance is the rate of elimination divided by the concentration. Usually bioavailability stands for dose-corrected exposure relative to a reference, in per cent. Lower therefore signals poor availability. One may read the Vd as a proportionality between amount in the body and measured concentration, not a real space. Read a low Vd as confinement near the circulation. As a reminder, the Tmax is the time from dosing to the highest level. On to `CC1(C)CC=C(c2cc(C(C)(C)N3CCN(CCO)CC3)ccc2NC(=O)c2nc(C#N)c[nH]2)CC1.Cl`, for which the AUC in series [14] came to 690 ng·h/mL. In addition, the half-life in [15] is 6.5 h. In series [16], this compound registered a Cmax of 210 nM. Also, the clearance in series [17] worked out at 34 mL/min/kg. The same compound showed a bioavailability in series [18] of 31%. In series [19], the Vd came to 7.6 L/kg. The Tmax in [20] is 2.8 h.

Turning to `CC(=O)N1CCN(C(C)(C)c2ccc(NC(=O)c3nc(C#N)c[nH]3)c(C3=CCC(C)(C)CC3)c2)CC1`, the Stability entry in [21] is reported as “ND(Insoluble)”. Moreover, in series [4], the IC50 worked out at 40 nM.
